Screening results deposited in PubChem by The Scripps Research Institute Molecular Screening Center.
A selection: hits, their analogues and other compounds. The true share with any hit is near 3%.
CHRM4 PAM: human M4 muscarinic receptor positive allosteric modulators, primary screen, CHO-K1 cells, Fluo-8 calcium fluorescence; AID 624126, 2012; CHO-K1 hM4/Gqi5, ACh EC20; 0% = ACh EC20, 100% = maximal ACh; 360,000 compounds, 0.4% hits; activation, % at 3 µM;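 active means activation above its plate's cutoff, the mean activation of sample wells plus 3 SD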
TAAR1 ag: human TAAR1 agonists, primary screen, Fluo-8 calcium fluorescence, CHO RD-HGA16 cells; vehicle wells 0%, saturating PEA agonist 100%; 360,000 compounds, 0.99% hits; activation, % at 3 µM;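 active means activation above the mean activation of all test compounds in the run plus 3 SD, cut at about 38% in these data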
Target sequence (Q96RJ0 whole entry, looked up): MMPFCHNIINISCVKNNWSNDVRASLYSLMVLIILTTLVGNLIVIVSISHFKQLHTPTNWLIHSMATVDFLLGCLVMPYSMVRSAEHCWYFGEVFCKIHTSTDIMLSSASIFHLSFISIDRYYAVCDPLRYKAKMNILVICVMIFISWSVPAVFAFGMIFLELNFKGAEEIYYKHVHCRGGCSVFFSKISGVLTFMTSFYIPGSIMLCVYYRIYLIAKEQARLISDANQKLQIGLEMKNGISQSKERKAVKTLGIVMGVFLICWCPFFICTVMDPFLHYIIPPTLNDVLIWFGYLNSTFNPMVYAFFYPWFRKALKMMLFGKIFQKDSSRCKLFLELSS
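System: CHO RD-HGA16 cells carrying human TAAR1 plus Gα16; Incubation: 17-24 h seeding, 75 min 37 °C dye, 30 min RT; Measured by: Fluo-8 fluorescence, 5 s baseline then 140 s kinetic read; Control set: DMSO and PEA EC100; Replication: single well for each compound.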
M4 ag: human M4 muscarinic receptor agonists, primary screen, CHO-K1 cells, Fluo-8 calcium fluorescence. activation, % at 3 µM. 360,000 compounds, 0.14% hits. CHO-K1 hM4/Gqi5; vehicle 0%, full acetylcholine response 100%;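 active means activation above the run mean over all test wells plus 3 SD, cut at about 32% in these data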;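 further: peak over basal fluorescence ratio per well then scaled between controls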
TAAR1 antag: human TAAR1 antagonists, primary screen, Fluo-8 calcium fluorescence, CHO RD-HGA16 cells | antagonist | 360,000 compounds, 1.5% hits | inhibition, % at 3 µM;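 active means inhibition above a per-plate cutoff, the mean inhibition of test compounds on that plate plus 3 SD, cut at about 49% in these data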
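Assay system: CHO-derived RD-HGA16 cells stably expressing human TAAR1 plus Gα16. Timing: 140 s kinetic read after compound, 140 s after agonist. Technique: kinetic Fluo-8 calcium fluorescence measurement. Measure: % inhibition of agonist calcium response.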
M4 antag: human M4 muscarinic receptor antagonists, primary screen, CHO cells, Fluo-8 calcium fluorescence; Muscarinic acetylcholine receptor M4 (Homo sapiens), P08173; CHO-hM4 cells, ACh EC80; inhibition, % at 3 µM; 360,000 compounds, 0.73% hits; AID 624125, 2012;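 active means inhibition above its plate's cutoff, the mean inhibition of sample wells plus 3 SD, cut at about 27% in these data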
Hits are given with their value.

Screening Cc1ccccc1OCC(=O)Nc1ccc(C)c(S(=O)(=O)N2CCCCCC2)c1 returned CHRM4 PAM inactive, TAAR1 ag inactive, M4 ag inactive, TAAR1 antag 49 and M4 antag inactive.
Screening COc1cccc(Nc2nc(C(N)Cc3ccccc3)cs2)n1 (configuration not stated) returned CHRM4 PAM inactive, TAAR1 ag 52, M4 ag inactive, TAAR1 antag inactive and M4 antag inactive.
`Cc1csc(NC(=O)C2=NN(c3ccccc3)C(=O)CC2)n1` gave CHRM4 PAM inactive, TAAR1 ag inactive, M4 ag inactive, TAAR1 antag inactive and M4 antag inactive.
Screening O=C(CNc1cccc(S(=O)(=O)N2CCCCCC2)c1)Nc1cccc([N+](=O)[O-])c1 returned CHRM4 PAM inactive, TAAR1 ag inactive, M4 ag inactive, TAAR1 antag 56 and M4 antag inactive.
Screening COC(=O)c1nn(-c2ccc(-c3ccccc3)cc2)cc1O returned CHRM4 PAM inactive, TAAR1 ag inactive, M4 ag inactive, TAAR1 antag 52 and M4 antag inactive.
O=C(Nc1ccc(F)cc1)C(c1ccccc1OC(F)(F)F)N1CCN(C(=O)c2ccco2)CC1 (configuration not stated) was read as CHRM4 PAM inactive, TAAR1 ag inactive, M4 ag inactive, TAAR1 antag inactive and M4 antag inactive.
`Cn1c(CSCc2ccc(Cl)c(Cl)c2)nnc1SCC(=O)Nc1nccs1` gave CHRM4 PAM inactive, TAAR1 ag 40, M4 ag inactive, TAAR1 antag 62 and M4 antag inactive.
CCOC(=O)C1CCCN(C(=O)COc2ccccc2F)C1 (configuration not stated) was read as CHRM4 PAM inactive, TAAR1 ag inactive, M4 ag inactive, TAAR1 antag inactive and M4 antag inactive.
`CCCNC(=O)c1cc2c(c(-c3cccc(-c4cc5ccccc5o4)c3)n1)[C@H](CCO)N(C(=O)NC(C)C)C2` gave CHRM4 PAM inactive, TAAR1 ag inactive, M4 ag inactive, TAAR1 antag 50 and M4 antag inactive.
For C=C(C)C1CC=C(C)/C(=N/NC(=O)COc2ccc(Cl)cc2)C1 (configuration not stated) the results were CHRM4 PAM 20, TAAR1 ag inactive, M4 ag inactive, TAAR1 antag inactive and M4 antag inactive.
`COC(=O)[C@]12C[C@H](CC(=O)N3CCN(C(=O)C4CC4)CC3)C(=O)N(Cc3ccccc3)C1=C[C@H](C(C)(C)C)O[C@@H]2C` gave TAAR1 ag inactive and TAAR1 antag inactive.
`CN(C(=O)COC(=O)c1ccc2ccccc2n1)C1CCCCC1` gave CHRM4 PAM 25, TAAR1 ag inactive, M4 ag inactive, TAAR1 antag inactive and M4 antag inactive.
For O=C1C=CC2(O[C@H](c3ccccc3)[C@@H](c3ccccc3)O2)[C@H](Sc2ccccc2O)C1 the results were CHRM4 PAM inactive, TAAR1 ag inactive, M4 ag inactive, TAAR1 antag inactive and M4 antag 57.
`Cc1nc2sc(C(=O)c3ccccc3)c(N)c2c(C)c1C` gave CHRM4 PAM inactive, TAAR1 ag inactive, M4 ag 69, TAAR1 antag inactive and M4 antag 67.
O=C1c2ccccc2C(=O)N1c1nccs1 was read as CHRM4 PAM inactive, TAAR1 ag inactive, M4 ag inactive, TAAR1 antag inactive and M4 antag inactive.
Screening CN(C1=NS(=O)(=O)N=C(N(C)c2ccccc2)O1)c1ccccc1 returned CHRM4 PAM inactive, TAAR1 ag inactive, M4 ag inactive, TAAR1 antag inactive and M4 antag inactive.
COc1ccccc1CNc1nc(NCc2ccccc2)nc2ccsc12 was read as CHRM4 PAM inactive, TAAR1 ag 50, M4 ag 75, TAAR1 antag 95 and M4 antag 92.
COC1=C(OC)C(=O)C(CCCCCCCCCCO)=C(C)C1=O was read as CHRM4 PAM inactive, TAAR1 ag inactive, M4 ag inactive, TAAR1 antag inactive and M4 antag 98.5.
COc1ccc(C(=O)CN2C(=O)NC3(CCCc4ccccc43)C2=O)cc1OC (configuration not stated) was read as CHRM4 PAM inactive, TAAR1 ag inactive, M4 ag inactive, TAAR1 antag inactive and M4 antag inactive.
COc1ccccc1-c1cc2nc(NCCc3ccc(S(N)(=O)=O)cc3)ccn2n1 was read as CHRM4 PAM inactive, TAAR1 ag inactive, M4 ag inactive, TAAR1 antag 55.5 and M4 antag inactive.
NC(N)=N/N=C(\N=Nc1ccccc1)c1cccc2cccnc12 was read as CHRM4 PAM inactive, TAAR1 ag inactive, M4 ag inactive, TAAR1 antag inactive and M4 antag inactive.
`COC(=O)c1sc(-c2ccc(Cl)cc2)cc1NC(=O)COCC(=O)O` gave CHRM4 PAM inactive, TAAR1 ag inactive, M4 ag inactive, TAAR1 antag inactive and M4 antag inactive.
`COc1ccc(C(=O)C2CCCN(C(=O)Cn3nc(C)cc3C)C2)cc1F` (configuration not stated) gave CHRM4 PAM inactive, TAAR1 ag inactive, M4 ag inactive, TAAR1 antag inactive and M4 antag 28.9.
Screening CNS(=O)(=O)c1ccc(CNC[C@H]2O[C@@H](n3cnc4c(=O)[nH]c(N)nc43)[C@H](O)[C@@H]2O)cc1 returned CHRM4 PAM inactive, TAAR1 ag inactive, M4 ag inactive, TAAR1 antag inactive and M4 antag inactive.
COc1ccc(C2=NOC(Cn3nc(-c4ccccc4)cc3C(=O)NCc3cccs3)C2)cc1 (configuration not stated) was read as CHRM4 PAM inactive, TAAR1 ag inactive, M4 ag inactive, TAAR1 antag inactive and M4 antag inactive.
Cc1ccc(-c2csc(NC(=O)C3=NN(c4ccccc4)C(=O)CC3)n2)cc1 was read as CHRM4 PAM inactive, TAAR1 ag inactive, M4 ag inactive, TAAR1 antag 51.5 and M4 antag inactive.
O=C1NC[C@H](c2ccccc2)OC(=O)[C@H](Cc2ccc(F)cc2)CC/C=C/C[C@H]1CC(=O)N(CCO)Cc1ccccc1 was read as CHRM4 PAM inactive, TAAR1 ag 41, M4 ag inactive, TAAR1 antag 62 and M4 antag 27.
`O=C(N[C@H](C(=O)N1CCC[C@H]1C(=O)NCc1ccccc1)c1ccccc1)c1ccc(Cl)cc1Cl` gave TAAR1 ag inactive and TAAR1 antag inactive.
For NC(=O)C1CCN(CC(=O)NC(=O)NC2CCCC2)CC1 the results were CHRM4 PAM 20, TAAR1 ag inactive, M4 ag inactive, TAAR1 antag inactive and M4 antag inactive.
